Source: ChEMBL document CHEMBL1154838, “Stolonoxides E and F, cytotoxic metabolites from the marine ascidian Stolonica socialis” (2010)

Key:
Format in all cases: functional
MDA-MB-231 = test: Cytotoxicity against human MDA-MB-231 cells after 72 hrs by SRB assay; conditions: MDA-MB-231, 72 h; for CC50: read-out: LC50 (the source's name)
Procedure, shortened: (§1)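 Cells kept in RPMI with 10% fetal calf serum, 2 mM L-glutamine, 100 U/mL penicillin/streptomycin, 37 °C, 5% CO2. Triplicate cultures exposed 72 h to 10 concentrations, 10 to 0.0026 µg/mL. Fixed in 1% glutaraldehyde 15 min, stained with 0.4% SRB 30 min at room temperature, extracted in 10 mM trizma base, absorbance read at 490 nm. GI50 from NCI algorithm, corrected for starting cell count. Doxorubicin positive control, DMSO vehicle.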

HT-29 = test: Cytotoxicity against human HT-29 cells after 72 hrs by SRB assay; conditions: HT-29, 72 h; procedure, shortened: as §1
A549 = test: Cytotoxicity against human A549 cells after 72 hrs by SRB assay; conditions: A549, 72 h; procedure, shortened: as §1

Compound | GI50 (MDA-MB-231) | TGI (MDA-MB-231) | CC50 (MDA-MB-231) | GI50 (HT-29) | LC50 (concentration killing 50% of starting cells) (HT-29) | TGI (HT-29) | GI50 (A549) | LC50 (A549) | TGI (A549)
O=C(O)C[C@@H]1CC[C@@H]([C@H]2CC[C@H](CCCCCCC3\C=C/C=C\C=C/C3)O2)OO1 (stereo not given in full) [STOLONOXIDE F] | 4.7 µM | 5.44 µM | 6.18 µM | 2720 nM | 3.71 µM | 3.21 µM | 5.44 µM | 6.67 µM | 5.93 µM
COc1cccc2c1C(=O)c1c(O)c3c(c(O)c1C2=O)C[C@@](O)(C(=O)CO)C[C@@H]3O[C@H]1C[C@H](N)[C@H](O)[C@H](C)O1 [DOXORUBICIN] | 0.038 µM | 0.31 µM | 2.41 µM | 66 nM |  | 0.4 µM | 0.062 µM |  | 0.26 µM
O=C(O)C[C@@H]1CC[C@@H]([C@@H]2CC[C@@H](CCCCCCC3\C=C/C=C\C=C/C3)O2)OO1 (stereo not given in full) [STOLONOXIDE E] | 4.94 µM | 5.44 µM | 6.18 µM | 3960 nM | 6.67 µM | 5.19 µM | 7.91 µM | 8.65 µM | 8.16 µM
